PTEN del growth: growth suppression of PTEN-null HCT116, primary screen, cell-based, CellTiter-Glo; AID 827, 2007; viability, % at 10 µM; HCT116 PTEN-null viability, 60 h; stronger effect = lower value; 1.2% of 140,000 active;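 active = viability at or below a set limit, 4 SD under the median of all tested compounds, cut at about 3.7% in these data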;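 also: PTEN knockout HCT116 line with beta catenin targeted HCT116 as companion control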
L major viab: Leishmania major promastigote growth inhibition, primary screen; Leishmania major promastigotes, resazurin fluorescence viability; inhibition, % at 10 µM; 9% of 200,000 active; in the data active = inhibition above about 50%;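 also: promastigotes grown with compound for 44 hours at 28 °C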
TNAP inh hiacc: human TNAP enzyme inhibitors, primary screen, biochemical, luminescent, high phosphate acceptor level, uHTS | Alkaline phosphatase, tissue-nonspecific isozyme (Homo sapiens), P05186 | purified TNAP, CDP-star luminescence, 1 M DEA | inhibition, % at 20 µM | 0.03% of 200,000 active | AID 1135, 2008;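 active = over 50% inhibition of tissue-nonspecific alkaline phosphatase at 20 µM in the single-dose screen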;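 also: plate controls were DMSO wells for no effect and EDTA-quenched wells as full inhibition for full effect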
Target sequence (P05186 whole entry, looked up): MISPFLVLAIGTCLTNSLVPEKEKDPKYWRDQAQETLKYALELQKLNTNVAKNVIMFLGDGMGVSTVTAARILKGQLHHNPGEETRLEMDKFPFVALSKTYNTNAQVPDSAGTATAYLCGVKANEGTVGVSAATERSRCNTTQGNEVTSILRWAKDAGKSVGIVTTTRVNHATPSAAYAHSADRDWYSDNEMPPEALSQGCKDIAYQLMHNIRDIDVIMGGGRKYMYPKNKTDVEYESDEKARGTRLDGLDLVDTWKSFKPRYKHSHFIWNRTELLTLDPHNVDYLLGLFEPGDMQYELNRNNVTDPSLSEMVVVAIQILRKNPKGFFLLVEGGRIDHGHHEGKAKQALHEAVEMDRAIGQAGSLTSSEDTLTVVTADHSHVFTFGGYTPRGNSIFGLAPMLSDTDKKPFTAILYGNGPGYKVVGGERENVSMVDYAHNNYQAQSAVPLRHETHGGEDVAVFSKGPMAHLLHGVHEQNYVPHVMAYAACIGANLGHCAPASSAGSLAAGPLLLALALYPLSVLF
bCat KO growth: primary screen for growth suppressors in beta-catenin knockout HCT116 cells (colon tumor, human); 1.5% of 140,000 active; AID 818, 2007; HCT116 beta-catenin knockout viability, CellTiter-Glo, 60 h; stronger effect = lower value; viability, % at 10 µM;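 active = viability at or under a set limit, the compound median less 4 SD, cut at about 6% in these data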;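 also: 0% = Hyamine 1622 control at 20 µM and 100% = untreated cell control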
TNAP inh no acc: human TNAP enzyme inhibitors, primary screen, biochemical, luminescent, no phosphate acceptor, uHTS. 0.26% of 200,000 active. Alkaline phosphatase, tissue-nonspecific isozyme (Homo sapiens), P05186. inhibition, % at 20 µM. purified TNAP, CDP-star luminescence, 30 min;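 active = tissue-nonspecific alkaline phosphatase inhibition above about 50% at 20 µM in the single-dose screen, limit read from the data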;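 also: 0% = DMSO negative control and 100% = EDTA positive control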
TNAP act hi DEA: TNAP activators at high phosphate acceptor level, primary screen, biochemical, luminescence, uHTS. Alkaline phosphatase, tissue-nonspecific isozyme (Homo sapiens), P05186. purified TNAP, CDP-star luminescence, 1 M DEA, 30 min; stronger effect = higher value; 0 = EDTA background, 1 = DMSO-only activity. activation factor at 20 µM. 200,000 tested, under 10 active;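 active = activation factor at least 2 at 20 µM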
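Test system – human TNAP · Doses – 20 µM single point · Incubation – 30 min, room temperature · Signal – luminescent substrate turnover signal · Read-out basis – activation factor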
The depositor's hits bear a star. Rows were chosen to be rich in hits. Some 9.6% of all compounds tested hit in one or more screens of this group.

Screening O=C(CCN1CCOCC1)c1ccc2c(c1)OCCO2 returned PTEN del growth 33.7, L major viab 100.5*, TNAP inh hiacc 0.2, bCat KO growth 14.2, TNAP inh no acc -8.8 and TNAP act hi DEA 1.
For Cc1cc(NC(=O)CCCS(=O)(=O)c2nc(-c3cccs3)cc(C(F)(F)F)n2)no1 the results were PTEN del growth 3.3*, L major viab 43.7, TNAP inh hiacc -7.6, bCat KO growth 6.7, TNAP inh no acc -13.1 and TNAP act hi DEA 1.1.
`COc1ccc(OC)c(C2C(C#N)=C(N)Oc3cc(N)ccc32)c1` (stereo not given) gave PTEN del growth 67.1, L major viab -0.1, TNAP inh hiacc -1.9, bCat KO growth 76.1, TNAP inh no acc -5.8 and TNAP act hi DEA 1.
For CN(Cc1ccccc1)CC(O)COc1ccc(CNCCOc2cccnc2)cc1 (stereo not given) the results were L major viab 84.3*, TNAP inh hiacc -5.3, TNAP inh no acc -4.8 and TNAP act hi DEA 1.1.
For Cc1ccc(P(C)(=O)c2ccc(C)cc2)cc1 the results were PTEN del growth 97.0, L major viab -1.7, TNAP inh hiacc 1.0, bCat KO growth 113.4, TNAP inh no acc -4.0 and TNAP act hi DEA 1.
Cc1ccsc1/C=N/N1CCN(Cc2ccccc2)CC1 was read as L major viab -7.7, TNAP inh hiacc -1.9, TNAP inh no acc -4.5 and TNAP act hi DEA 1.
`Cc1ccc(NC(=O)C(OC(=O)c2ccc(C=O)cc2)c2ccccc2)cc1Cl` (stereo not given) gave PTEN del growth 87.2, L major viab 37.2, TNAP inh hiacc -2.4, bCat KO growth 92.8, TNAP inh no acc -4.0 and TNAP act hi DEA 1.
`CCc1ccccc1NC(=S)N(CCN(C)C)Cc1cccs1` gave L major viab -1.1, TNAP inh hiacc 1.5, TNAP inh no acc -4.5 and TNAP act hi DEA 1.
For Cc1ccc(-n2c(O)c(C=NCc3ccccn3)c3ccccc3c2=O)cc1C the results were PTEN del growth 66.1, L major viab 70.8*, TNAP inh hiacc -0.9, bCat KO growth 59.4, TNAP inh no acc -53.3 and TNAP act hi DEA 1.
Nc1cccc(-n2cccc2)c1 was read as L major viab -6.1, TNAP inh hiacc -4.2, TNAP inh no acc -6.0 and TNAP act hi DEA 1.
Screening Cc1ccc(NCc2cccnc2)c(Br)c1 returned PTEN del growth 93.1, L major viab -3.3, TNAP inh hiacc 0.1, bCat KO growth 102.4, TNAP inh no acc 1.3 and TNAP act hi DEA 1.
CCN(Cc1ccncc1)Cc1cn(C)nc1-c1ccc(Oc2ccccc2)cc1 was read as L major viab 96.3*, TNAP inh hiacc -9.7, TNAP inh no acc -7.8 and TNAP act hi DEA 1.1.
O=C1CN(C(=O)c2ccc(Br)o2)C(c2ccc(F)cc2)c2cc(Cl)ccc2N1 (stereo not given) was read as PTEN del growth 45.0, L major viab 93.7*, TNAP inh hiacc -4.5, bCat KO growth 63.5, TNAP inh no acc -2.8 and TNAP act hi DEA 1.
Screening CC1(c2ccccc2)NC(=O)N(Cc2ccc([N+](=O)[O-])cc2)C1=O (stereo not given) returned PTEN del growth 79.0, L major viab -5.0, TNAP inh hiacc 4.1, bCat KO growth 80.5, TNAP inh no acc -4.6 and TNAP act hi DEA 1.
Screening C#CCn1c(=NC(=O)c2ccc(S(=O)(=O)N3CCCc4ccccc43)cc2)sc2cc(S(N)(=O)=O)ccc21 returned PTEN del growth 65.0, L major viab 99.5*, TNAP inh hiacc 3.4, bCat KO growth 62.0, TNAP inh no acc -12.8 and TNAP act hi DEA 1.
`CCNc1nc(NCC)n2c(SCC(=O)Nc3ccc(C(F)(F)F)cc3[N+](=O)[O-])nnc2n1` gave PTEN del growth 97.2, L major viab -9.7, TNAP inh hiacc 0.5, bCat KO growth 92.3, TNAP inh no acc 9.5 and TNAP act hi DEA 1.
Screening CC(C)=CCC/C(C)=C/C=N/NC(=O)c1ccccc1[N+](=O)[O-] returned PTEN del growth 96.8, L major viab 94.4*, TNAP inh hiacc -2.6, bCat KO growth 97.3, TNAP inh no acc -3.4 and TNAP act hi DEA 1.
Screening CCN(CC)c1ccc(/C=C2/SC(=O)N(C(C)C)C2=O)o1 returned PTEN del growth 5.2, L major viab 99.4*, TNAP inh hiacc 21.8, bCat KO growth 5.6*, TNAP inh no acc -16.3 and TNAP act hi DEA 0.8.
O=C(c1cn(-c2ccccc2)nc1-c1cccs1)N1CCN(c2ccccn2)CC1 was read as PTEN del growth 47.8, L major viab 57.4*, TNAP inh hiacc -3.0, bCat KO growth 53.6, TNAP inh no acc -10.1 and TNAP act hi DEA 1.
Screening CSc1cccc(NC(=S)N2CCC(N(C)C3CCCCC3)CC2)c1 returned L major viab 88.5*, TNAP inh hiacc -3.5, TNAP inh no acc -6.8 and TNAP act hi DEA 1.
For Cc1ccc(S(C)(=O)=O)cc1S(=O)(=O)Nc1ccccc1 the results were PTEN del growth 99.7, L major viab 50.0*, TNAP inh hiacc 4.3, bCat KO growth 96.0, TNAP inh no acc -10.0 and TNAP act hi DEA 1.
Screening CCOC(=O)C1CCC(CNCc2ccccc2C)CC1 (stereo not given) returned L major viab 95.1*, TNAP inh hiacc -2.3, TNAP inh no acc -7.9 and TNAP act hi DEA 1.
Screening COc1ccccc1N(CC(=O)NC(C)(C)C)S(=O)(=O)c1cccs1 returned PTEN del growth 97.4, L major viab 46.9, TNAP inh hiacc -2.0, bCat KO growth 91.3, TNAP inh no acc -5.6 and TNAP act hi DEA 1.
O=C1c2ccccc2C(=O)N1CCCON1C(=O)c2ccccc2C1=O was read as PTEN del growth 99.8, L major viab 50.3*, TNAP inh hiacc -2.7, bCat KO growth 92.8, TNAP inh no acc -8.2 and TNAP act hi DEA 1.
For O=C(NCc1ccncc1)C(=O)NCC(c1ccco1)N1CCN(c2ccc(F)cc2)CC1 (stereo not given) the results were PTEN del growth 87.8, L major viab 55.0*, TNAP inh hiacc -2.5, bCat KO growth 93.3, TNAP inh no acc -11.1 and TNAP act hi DEA 1.
`NC(=O)c1ncc(C(F)(F)F)cc1Oc1cccnc1` gave L major viab -5.0, TNAP inh hiacc -0.8, TNAP inh no acc -5.5 and TNAP act hi DEA 1.
`CCC(C)C(=O)Nc1cccc(SC)c1` (stereo not given) gave L major viab 8.6, TNAP inh hiacc -9.7, TNAP inh no acc -13.3 and TNAP act hi DEA 1.1.
